Laboratory results from PMC3171605 (Bioorganic & medicinal chemistry letters, 2011).

Experiments:
CB1 [1] = molecular target: T1, CB1 (Homo sapiens, UniProt P21554); type: cell-based
CB1 [2] = molecular target: T1, CB1; experiment: Radioligand displacement of [3H]1; type: binding
MDCK-mdr1 cells = experiment: MDCK-mdr1 transport assay; type: in vitro ADME, Canine; settings: 3.16 µM apical, 1 hr at 37°C
In short: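 MDCK-mdr1 cells grown on permeable filter inserts for 4 days to confluence. Test compound applied apically at 3.16 µM, incubated 1 hr at 37°C, alongside two reference CB1 antagonists as controls. Apical and basolateral samples dried under nitrogen and quantified by LC-MS/MS (MRM) using a 0.1% formic acid water/methanol gradient at 0.5 mL/min. Read-out is the percentage transported across the monolayer.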

T1 sequence (P21554 whole entry, species assumed): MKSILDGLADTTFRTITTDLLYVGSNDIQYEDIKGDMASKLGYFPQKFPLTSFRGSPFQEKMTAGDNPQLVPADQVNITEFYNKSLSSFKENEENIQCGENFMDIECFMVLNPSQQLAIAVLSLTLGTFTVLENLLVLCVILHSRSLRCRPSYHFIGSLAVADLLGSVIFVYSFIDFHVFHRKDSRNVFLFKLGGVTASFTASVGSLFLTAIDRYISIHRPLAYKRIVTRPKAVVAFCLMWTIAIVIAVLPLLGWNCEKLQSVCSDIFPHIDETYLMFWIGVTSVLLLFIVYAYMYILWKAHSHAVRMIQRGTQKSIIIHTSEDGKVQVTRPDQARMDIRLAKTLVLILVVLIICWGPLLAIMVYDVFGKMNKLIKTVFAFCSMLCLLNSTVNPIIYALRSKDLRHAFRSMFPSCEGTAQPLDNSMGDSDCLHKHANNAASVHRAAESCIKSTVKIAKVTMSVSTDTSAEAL

Row | Kb (CB1 [1]) [µM] | SMILES | also measured
1 | 0.117 | Cc1c(C(=O)Nc2ccncc2)nn(-c2ccc(Cl)cc2Cl)c1-c1ccc(Cl)cc1 [Compound 5] | 
2 | 1.39 | Cc1c(C(=O)Nc2cc[n+]([O-])cc2)nn(-c2ccc(Cl)cc2Cl)c1-c1ccc(Cl)cc1 [Compound 7] | 
3 | 0.384 | Cc1ccc(NC(=O)c2nn(-c3ccc(Cl)cc3Cl)c(-c3ccc(Cl)cc3)c2C)cn1 [Compound 8] | 
4 | 1.2 | Cc1c(C(=O)Nc2ccc(C)[n+]([O-])c2)nn(-c2ccc(Cl)cc2Cl)c1-c1ccc(Cl)cc1 [Compound 10] | 
5 | 0.98 | Cc1ccc(NC(=O)c2nn(-c3ccc(Cl)cc3Cl)c(-c3ccc(Cl)cc3)c2C)nc1 [Compound 11] | 
6 | 9.43 | Cc1c(C(=O)N[C@H]2CC[C@H](NS(N)(=O)=O)CC2)nn(-c2ccc(Cl)cc2Cl)c1-c1ccc(Cl)cc1 [Compound 18] | 
7 | 3.76 | Cc1c(C(=O)NCC2CCC(CN)CC2)nn(-c2ccc(Cl)cc2Cl)c1-c1ccc(Cl)cc1 (stereo not shown) [Compound 19] | 
8 |  | Cc1c(C(=O)NCC2CCC(CNS(C)(=O)=O)CC2)nn(-c2ccc(Cl)cc2Cl)c1-c1ccc(Cl)cc1 (stereo not shown) [Compound 20] | Ki (CB1 [2]): ~0.01 µM
9 |  | Cc1c(C(=O)NC[C@H]2CC[C@@H](CNS(C)(=O)=O)CC2)nn(-c2ccc(Cl)cc2Cl)c1-c1ccc(Cl)cc1 [Compound 22] | transport from apical to basal side of the membrane (MDCK-mdr1 cells): less than 1%
10 |  | Cc1c(C(=O)NC[C@H]2CC[C@@H](CNS(N)(=O)=O)CC2)nn(-c2ccc(Cl)cc2Cl)c1-c1ccc(Cl)cc1 [Compound 23] | transport from apical to basal side of the membrane (MDCK-mdr1 cells): less than 1%
11 |  | CCNC1(C(N)=O)CCN(c2ncnc3c2nc(-c2ccccc2Cl)n3-c2ccc(Cl)cc2)CC1 [otenabant, reference compound] | transport from apical to basal side of the membrane (MDCK-mdr1 cells): ~ 90%
12 |  | Cc1c(C(=O)NN2CCCCC2)nn(-c2ccc(Cl)cc2Cl)c1-c1ccc(Cl)cc1 [rimonabant, reference compound] | transport from apical to basal side of the membrane (MDCK-mdr1 cells): ~ 15%

Row | SMILES | Kb (CB1 [1]) [µM] | also measured
13 | Cc1c(C(=O)Nc2cc[n+](C)cc2)nn(-c2ccc(Cl)cc2Cl)c1-c1ccc(Cl)cc1 [Compound 6] | > 10 | 
14 | Cc1c(C(=O)Nc2ccc(C)[n+](C)c2)nn(-c2ccc(Cl)cc2Cl)c1-c1ccc(Cl)cc1 [Compound 9] | 8.41 | 
15 | Cc1ccc(NC(=O)c2nn(-c3ccc(Cl)cc3Cl)c(-c3ccc(Cl)cc3)c2C)[n+](C)c1 [Compound 12] | 8.59 | 
16 | Cc1ccc(NC(=O)c2nn(-c3ccc(Cl)cc3Cl)c(-c3ccc(Cl)cc3)c2C)[n+]([O-])c1 [Compound 13] | 4.58 | 
